# Bioassay records as filed in PubChem.
# Shown are actives, neighbours in structure and some others; about 3.4% of the full set was active somewhere.
# ROMK mod – human ROMK K+ channel modulation, primary screen; P48048; B-score at 10 µM; 130,000 compounds, 2% hits; Tet-inducible ROMK, thallium flux fluorescence; actives lie on both sides; AID 1918;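 active = signal ratio slope over the read window, or its plate-corrected B-score, at least 3 SD from the plate mean, either direction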;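 also: B-score of the F/F0 ratio slope over 7 to 12 s after thallium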
# Cl transport mod – modulates chloride dependent transport by human KCC2 | B-score of Tl+ flux slope (higher = more flux/activation; lower = inhibition) at 10 µM | KCC2 cells, thallium flux FluoZin-2 fluorescence | 190,000 compounds, 2.2% hits | Q9H2X9;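 active = thallium flux slope and its plate-corrected score both differing from the plate sample mean at a set confidence after two filtering rounds, in either direction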;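 also: slope of fluorescence scaled to starting intensity during 10 to 20 s after thallium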
# Mdm2 ligase inh – blocks human Mdm2 ubiquitin ligase activity; AID 1230; cell-based MDM2 ubiquitination luciferase reporter, 2 h; 0 = plate control, 100 = twice control, blank-subtracted; 210,000 compounds, 0.11% hits; Q00987; signal enhancement, % at 5 µM;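 active = signal enhancement of 30% or more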;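 also: luminescence tracks abundance of the self-degrading MDM2-luciferase fusion protein; higher signal means inhibition of MDM2 E3 ligase activity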
#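 Assay system: stable mammalian line carrying autodegrading MDM2–luciferase fusion reporter; amount: 2000 cells seeded into each well; buffer or medium: DMEM; benchmarks: plate control and blank wells; signal: luciferase luminescence; timing: 2 h compound exposure at 37 °C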
# p97 inhibitor – blocks human p97 ATPase activity; P55072; recombinant p97 ATPase, Kinase-Glo ATP luminescence, 3 h; inhibition, % at 8 µM; 220,000 compounds, 0.42% hits; AID 1481; in the data active = inhibition above about 15%;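 also: 0% = DMSO vehicle and 100% = wells lacking enzyme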
# DTT redox prof – compounds producing H2O2 with reducing agent – biochemical, NIH compound library profiling, artefact control for MLSCN library redox annotation, primary screen; AID 878; DTT-dependent redox cycling H2O2, phenol red/HRP absorbance; 100% = 100 µM peroxide control, 0% = buffer; activation, % at 10 µM; 200,000 compounds, 0.03% hits;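 active = activation of at least 50% relative to the plate's high and low controls in the primary single-dose screen; inactive = activation below 50%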;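 also: compound incubated with DTT at 0.8 mM final as the reducing agent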
# PKD1 kinase inh – blocks activity of human protein kinase D1; PKD1 kinase fluorescence polarization assay; 200,000 compounds, 0.056% hits; inhibition, % (no concentration beside the values); Q15139; in the data active = inhibition above about 50%
# Target sequence (Q15139 whole entry, looked up): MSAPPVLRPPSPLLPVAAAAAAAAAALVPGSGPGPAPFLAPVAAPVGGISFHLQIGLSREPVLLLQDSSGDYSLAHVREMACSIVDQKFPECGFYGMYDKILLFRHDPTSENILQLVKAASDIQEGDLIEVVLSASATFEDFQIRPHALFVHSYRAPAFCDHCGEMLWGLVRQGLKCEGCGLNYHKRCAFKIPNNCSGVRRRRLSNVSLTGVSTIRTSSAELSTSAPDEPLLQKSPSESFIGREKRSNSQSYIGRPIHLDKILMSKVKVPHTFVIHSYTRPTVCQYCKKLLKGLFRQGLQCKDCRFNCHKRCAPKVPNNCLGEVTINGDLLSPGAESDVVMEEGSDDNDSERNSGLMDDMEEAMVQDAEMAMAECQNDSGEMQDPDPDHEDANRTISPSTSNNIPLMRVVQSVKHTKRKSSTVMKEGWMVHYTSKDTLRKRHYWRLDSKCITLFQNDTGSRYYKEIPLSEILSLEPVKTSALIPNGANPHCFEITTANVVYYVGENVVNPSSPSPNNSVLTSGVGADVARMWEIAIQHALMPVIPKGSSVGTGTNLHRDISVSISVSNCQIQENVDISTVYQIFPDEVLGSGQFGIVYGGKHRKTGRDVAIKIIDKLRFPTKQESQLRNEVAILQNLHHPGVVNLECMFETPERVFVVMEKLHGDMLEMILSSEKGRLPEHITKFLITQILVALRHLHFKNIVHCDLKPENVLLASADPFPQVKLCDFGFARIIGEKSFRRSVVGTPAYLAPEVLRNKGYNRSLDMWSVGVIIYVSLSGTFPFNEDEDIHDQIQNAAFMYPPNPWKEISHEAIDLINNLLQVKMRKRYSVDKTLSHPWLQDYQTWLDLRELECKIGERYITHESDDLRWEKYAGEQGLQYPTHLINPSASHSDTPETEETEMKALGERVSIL
# KCC2 sec1 – KCC2 (human) modulation, secondary assay; shares compounds with Cl transport mod; 3,700 compounds, 15% hits; AID 1713; HEK293-KCC2, thallium flux, FluoZin2 fluorescence; stronger effect = higher value; normalised thallium flux (F/F0 slope) at 10 µM;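 active = thallium flux slope above the same plate's solvent-only control mean plus 3 SD; inconclusive = the two replicate wells disagree; inactive = no significant difference from solvent-only control wells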
# KCC2 bumet counter – thallium flux despite bumetanide block in KCC2 cells, secondary assay 3; shares compounds with Cl transport mod; HEK293-KCC2 + bumetanide/ouabain, thallium flux FluoZin2; stronger effect = higher value; normalized thallium flux at 10 µM; 3,700 compounds, 49% hits;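 active = thallium entry rate above the same plate's blocked-transporter control wells by more than 3 SD; inconclusive = the two repeat wells disagree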;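 also: raw slope of fluorescence over initial fluorescence between 10 and 20 s after thallium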
# KCC2 sec2 – confirmation of human KCC2 transport modulators; shares compounds with Cl transport mod; HEK293-KCC2, thallium flux FluoZin2 fluorescence; actives lie on both sides; F/F0 rise rate, 10–20 s post-thallium; normalized thallium flux at 10 µM; 3,700 compounds, 23% hits;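 active = thallium flux slope more than 3 SD above or below the plate's solvent-only control mean, mostly below; inconclusive = the two repeat wells disagreed; inactive = no significant shift from solvent-only controls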;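 also: raw slope with 0.1% DMSO as baseline and bumetanide as block control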
# HEK293 Tl flux – acts in parental HEK cells, KCC2 counter-screen | shares compounds with Cl transport mod | 3,700 compounds, 46% hits | thallium flux rate (normalised fluorescence) at 10 µM | HEK293 parental cells, thallium flux FluoZin2, ouabain; baseline-ratio fluorescence slope, 10–20 s after thallium;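 active = thallium flux rate significantly above the same plate's solvent-only control wells, beyond their mean plus 3 SD; inconclusive = the two replicate wells gave conflicting results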
# KCC2 ouabain – modulates human KCC2 on retest with ouabain. shares compounds with Cl transport mod. HEK293-KCC2, thallium flux FluoZin2 fluorescence; bidirectional: low = inhibitor, high = activator. raw Tl+ flux slope (below DMSO = inhibition, above = activation) at 10 µM. 3,700 compounds, 48% hits;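 active = thallium flux slope beyond 3 SD from same-plate DMSO control mean in most replicates, usually higher, sometimes lower; inconclusive = repeat tests gave conflicting results; inactive = no significant difference from controls in most replicates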;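 also: slope of initial-normalized fluorescence between seconds 10 and 20 after thallium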
# HEK counter2 – acts in parental HEK cells, second KCC2 counter-screen. HEK293 parental, thallium flux FluoZin-2 fluorescence slope. shares compounds with Cl transport mod. 3,700 compounds, 33% hits. thallium flux slope at 10 µM. AID 1718;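 active = thallium flux slope above the same plate's solvent-control mean plus 3 SD in both duplicate wells; inconclusive = duplicate wells that disagreed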;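 also: run without ouabain in cells lacking the KCC2 cotransporter; slope of fluorescence scaled to its starting value between 10 and 20 s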
# * hit, by the source's call; ? = inconclusive; / = no result given.
SMILES,ROMK mod,Cl transport mod,Mdm2 ligase inh,p97 inhibitor,DTT redox prof,PKD1 kinase inh,KCC2 sec1,KCC2 bumet counter,KCC2 sec2,HEK293 Tl flux,KCC2 ouabain,HEK counter2
Clc1c(-c2nnc3n2CCC3)sc2ccccc12,-0.36,-1.6,-19,4,1,1,/,/,/,/,/,/
CCc1nnc(NC(=O)CSc2nnc(CNc3ccc(Cl)cc3)o2)s1,-0.64,/,-21,1,0,-6,/,/,/,/,/,/
FC(F)(F)c1ccccc1NC(=S)N/N=C1\CC2CC=CC12 (centres undefined),-0.014,13*,-19,-3,-1,4,?,0.037*,0.04*,0.02*,0.029*,0.023*
CCc1nn(CCCC(=O)N2CCc3ccccc3C2)c(=O)c2cc3occc3n12,0.87,-5.8*,-10,-8,0,-8,0.0075,0.006,0.03,0.0062,0.014*,0.01
O=C(NNC(=O)C12CC3CC(CC(C3)C1)C2)c1ccccn1,/,22*,5,5,/,/,0.006,0.041*,0.044*,0.027*,0.042*,0.03*
Cc1oc2c(CN3CCCC3)c(O)ccc2c(=O)c1-c1ccccc1,/,0.61,3,2,3,-2,/,/,/,/,/,/
CCCCC(=O)Nc1ccc(C(=O)NNC(=S)NC(=O)c2ccco2)cc1,-1,7.2*,-15,5,0,-6,0.011,0.031*,0.034,?,0.03*,?
COc1ccc(CSc2nc(C)[nH]c2[N+](=O)[O-])cc1[N+](=O)[O-],/,-1.4,-3,-3,/,/,/,/,/,/,/,/
C=C(C)CSC1=C(C#N)C(c2ccccc2Cl)CC(=O)N1 (centres undefined),-0.016,-0.11,-17,1,0,8,/,/,/,/,/,/
COc1ccc(N/N=C(\C#N)C(=N)N2CCCCC2)cc1,/,0.99,-1,10,/,/,/,/,/,/,/,/
COCCNC(=O)/C(C#N)=C/c1ccc(C(=O)O)cc1,-0.5,-0.59,-49,5,0,0,/,/,/,/,/,/
NC(=O)COc1c(-c2ccccc2)oc2ccccc2c1=O,/,-0.79,-9,2,0,-2,/,/,/,/,/,/
CCOc1ccc(C(Nc2cccnc2)c2cc(Cl)c3cccnc3c2O)cc1 (centres undefined),0.32,5*,-8,6,-1,-3,0.0089,0.014*,0.034,0.018*,?,0.01
O=C(CCn1nc(-c2ccccc2)ccc1=O)N1CCCC1,/,-0.38,-12,5,1,-11,/,/,/,/,/,/
COc1ccc(-c2nnc(SCC(=O)NCc3cccs3)n2C)cc1,-0.82,0.38,3,-1,1,-10,/,/,/,/,/,/
Cc1cc(NC(=O)CSc2ccc(-c3ccccc3)nn2)no1,/,-7.4*,-6,1,1,1,0.0058,0.0051,0.024*,?,0.013*,0.009
O=C(COc1ccc(Br)cc1)N/N=C1/SCC(=O)N1Cc1ccco1,-0.48,-0.62,-17,-8,-2,-1,/,/,/,/,/,/
Cc1ccc(Nc2nnc(SCC(=O)c3ccc(Br)s3)s2)c(C)c1,/,-3.9*,-20,13,0,9,0.01,?,?,0.007,0.013*,0.01
O=c1c2cccnc2[nH]c(=S)n1CCCN1CCN(c2ccccc2F)CC1,/,20*,-10,-5,-1,-5,0.013*,0.076*,0.038,0.039*,0.058*,0.013*
O=S(=O)(NC(=S)NC1CCCCC1)c1ccc(Cl)cc1,1,11*,-13,1,1,5,0.017,0.02*,0.032,0.02*,0.025*,0.022*
COc1ccc(S(=O)(=O)Cc2ccc(C(=O)N3CCCC3)o2)cc1,/,0.88,-7,-6,0,5,/,/,/,/,/,/
C/C(=N\NC(=S)NCc1ccccc1)c1cccs1,0.05,16*,1,-2,-1,-1,0.0077,0.041*,0.049*,0.04*,0.042*,0.04*
CC(C)N(Cc1nc(-c2ccc(Cl)cc2)no1)C(=O)/C=C/c1ccccc1,-0.24,-0.64,0,-1,0,-3,/,/,/,/,/,/
COc1ccc(-c2nc3n(n2)C(c2ccncc2)C(C(N)=O)=C(C)N3)cc1 (centres undefined),/,11*,2,-4,1,-4,0.0081,0.007,0.032,0.008,0.022,0.011
O=C(NCc1ccc2c(c1)OCO2)c1ccc(CSCc2ccc(Cl)cc2)o1,-1.4,-0.35,3,2,1,-4,/,/,/,/,/,/
SMILES,ROMK mod,Cl transport mod,Mdm2 ligase inh,p97 inhibitor,DTT redox prof,PKD1 kinase inh,KCC2 sec1,KCC2 bumet counter,KCC2 sec2,HEK293 Tl flux,KCC2 ouabain,HEK counter2
COC(=O)C1=C(C(=O)OC)[C@@H]2N(Cc3ccccc3)c3ccccc3[C@@]23C[C@@H](C(=O)OC)N(C(C)=O)C3=N1,/,-1.1*,5,/,/,/,0.0073,0.0046,0.034,0.0073,0.021,0.011
CN1CCN(C(=S)NC(=O)c2ccc(S(=O)(=O)N3CCOCC3)cc2)CC1,0.24,0.013,-28,0,-1,-2,/,/,/,/,/,/
CCN(CC)CCCNC(=O)C1CCCN(c2nnc(N3CCCC3=O)s2)C1 (centres undefined),0.32,0.74,-15,2,0,-8,/,/,/,/,/,/
O=C(c1cc(COc2c(F)cccc2F)on1)N1CCc2ccccc2C1,-0.26,-4.4*,5,-6,0,3,0.0063,0.0054,0.035,0.0038,0.015*,0.012
CCOC(=O)C1=C(N)Oc2cc(C)n(CCc3ccc(OC)c(OC)c3)c(=O)c2C1c1cccnc1 (centres undefined),/,/,-3,-2,0,-10,/,/,/,/,/,/
O=C(O)c1ccccc1NC(=S)NC(=O)c1cccc2ccccc12,0.51,-0.18,-4,5,0,-4,/,/,/,/,/,/
CCn1c(NC(=O)c2cccs2)nc2ccccc21,/,27*,-26,6,2,-9,0.0075,0.03*,0.036,0.019*,?,0.021*
COc1ccc(N(CC(=O)Nc2ccc(C)c(C)c2)S(=O)(=O)c2c(C)n[nH]c2C)cc1,/,/,-8,-4,0,-12,0.0067,?,0.026*,0.007,?,0.011
CC(=O)NCC1CCCN(c2nc3nonc3nc2N(C)Cc2ccccc2)C1 (centres undefined),0.37,-7*,3,6,-1,1,0.0098,0.0065,0.029*,0.0044,0.016*,0.012
O=C(Nc1cccnc1)c1cc(-c2cccs2)on1,0.43,0.92,-5,2,3,1,/,/,/,/,/,/
